ChEMBL document CHEMBL1130012 (J Med Chem, 1997)

How the values were obtained:
Conditions in all cases: in vivo, 0.25 h; call rule not given here
[1] = species on record: Rattus norvegicus; assay: The Biodistribution of the antagonistic compound in male wistar rats, after 15 minutes of injection in the stomach expressed as (body weight-corrected) uptake value; type: organism-based
[2] = species on record: Rattus norvegicus; assay: The Biodistribution of the antagonistic compound in male wistar rats, after 15 minutes of injection in the intestine expressed as (body weight-corrected) uptake value; type: organism-based
[3] = tested on: Rattus norvegicus; assay: The Biodistribution of the antagonistic compound along with pretreated atropine (2.5 mg/kg) in male wistar rats after 15 minutes of injection in the intestine expressed as (body weight-corrected) uptake value; type: organism-based
In short: (§1)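 Same protocol, except the pretreatment was saline containing atropine (0.5 mg/0.5 mL; 2.5 mg/kg) given i.v. 1 min before tail-vein injection of the radioligand (1.85-2.78 MBq in 0.4 mL saline) into pentobarbital-anaesthetized (60 mg/kg) male Wistar rats (240 g). Tissues removed at 15 min and counted ex vivo. Uptake is body-weight-corrected DAR = (cpm/g tissue)/(cpm injected/g body weight).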

[4] = tested on: Rattus norvegicus; assay: The Biodistribution of the antagonistic compound along with pretreated atropine (2.5 mg/kg) in male wistar rats after 15 minutes of injection in the cortex expressed as (body weight-corrected) uptake value; Below limit of detection; type: organism-based; in short: as §1
[5] = species on record: Rattus norvegicus; assay: The Biodistribution of the antagonistic compound in male wistar rats, after 15 minutes of injection in the trachea expressed as (body weight-corrected) uptake value; type: organism-based
[6] = tested on: Rattus norvegicus; assay: The Biodistribution of the antagonistic compound along with pretreated atropine (2.5 mg/kg) in male wistar rats after 15 minutes of injection in the pancreas expressed as (body weight-corrected) uptake value; type: organism-based; in short: as §1
[7] = tested on: Rattus norvegicus; assay: The Biodistribution of the antagonistic compound along with pretreated atropine (2.5 mg/kg) in male wistar rats after 15 minutes of injection in the heart expressed as (body weight-corrected) uptake value; type: organism-based; in short: as §1
[8] = tested on: Rattus norvegicus; assay: The Biodistribution of the antagonistic compound along with pretreated atropine (2.5 mg/kg) in male wistar rats after 15 minutes of injection in the lung expressed as (body weight-corrected) uptake value; type: organism-based; in short: as §1
[9] = tested on: Rattus norvegicus; assay: The Biodistribution of the antagonistic compound along with pretreated atropine (2.5 mg/kg) in male wistar rats after 15 minutes of injection in the submandibular gland expressed as (body weight-corrected) uptake value; type: organism-based; in short: as §1
[10] = tested on: Rattus norvegicus; assay: The Biodistribution of the antagonistic compound along with pretreated atropine (2.5 mg/kg) in male wistar rats after 15 minutes of injection in the fat expressed as (body weight-corrected) uptake value; type: organism-based, Adipose tissue; in short: as §1
[11] = species on record: Rattus norvegicus; assay: The Biodistribution of the antagonistic compound in male wistar rats, after 15 minutes of injection in the muscle expressed as (body weight-corrected) uptake value; type: organism-based, Muscle tissue
[12] = tested on: Rattus norvegicus; assay: The Biodistribution of the antagonistic compound along with pretreated atropine (2.5 mg/kg) in male wistar rats after 15 minutes of injection in the stomach expressed as (body weight-corrected) uptake value; type: organism-based; in short: as §1
[13] = species on record: Rattus norvegicus; assay: The Biodistribution of the antagonistic compound in male wistar rats, after 15 minutes of injection in the testes expressed as (body weight-corrected) uptake value; type: organism-based, Testis
[14] = tested on: Rattus norvegicus; assay: The Biodistribution of the antagonistic compound along with pretreated atropine (2.5 mg/kg) in male wistar rats after 15 minutes of injection in the trachea expressed as (body weight-corrected) uptake value; type: organism-based; in short: as §1
[15] = tested on: Rattus norvegicus; assay: The Biodistribution of the antagonistic compound along with pretreated atropine (2.5 mg/kg) in male wistar rats after 15 minutes of injection in the spleen; type: organism-based; in short: as §1
[16] = tested on: Rattus norvegicus; assay: The Biodistribution of the antagonistic compound along with pretreated atropine (2.5 mg/kg) in male wistar rats after 15 minutes of injection in the liver expressed as (body weight-corrected) uptake value; type: organism-based; in short: as §1
[17] = species on record: Rattus norvegicus; assay: The Biodistribution of the antagonistic compound in male wistar rats, after 15 minutes of injection in the spleen expressed as (body weight-corrected) uptake value; type: organism-based
[18] = tested on: Rattus norvegicus; assay: The Biodistribution of the antagonistic compound along with pretreated atropine (2.5 mg/kg) in male wistar rats after 15 minutes of injection in the bladder; type: organism-based, Urinary bladder/Urine; in short: as §1
[19] = tested on: Rattus norvegicus; assay: The Biodistribution of the antagonistic compound along with pretreated atropine (2.5 mg/kg) in male wistar rats after 15 minutes of injection in the red blood cells; Below limit of detection expressed as (body weight-corrected) uptake value; type: organism-based; in short: as §1
[20] = species on record: Rattus norvegicus; assay: The Biodistribution of the antagonistic compound in male wistar rats, after 15 minutes of injection in the lung expressed as (body weight-corrected) uptake value; type: organism-based
[21] = species on record: Rattus norvegicus; assay: The Biodistribution of the antagonistic compound in male wistar rats, after 15 minutes of injection in the cerebellum expressed as (body weight-corrected) uptake value; Below limit of detection; type: organism-based
[22] = species on record: Rattus norvegicus; assay: The Biodistribution of the antagonistic compound in male wistar rats, after 15 minutes of injection in the red blood cells expressed as (body weight-corrected) uptake value; Below limit of detection; type: organism-based
[23] = species on record: Rattus norvegicus; assay: The Biodistribution of the antagonistic compound in male wistar rats, after 15 minutes of injection in the fat expressed as (body weight-corrected) uptake value; type: organism-based, Adipose tissue
[24] = tested on: Rattus norvegicus; assay: The Biodistribution of the antagonistic compound along with pretreated atropine (2.5 mg/kg) in male wistar rats after 15 minutes of injection in the muscle expressed as (body weight-corrected) uptake value; type: organism-based, Muscle tissue; in short: as §1
[25] = tested on: Rattus norvegicus; assay: The Biodistribution of the antagonistic compound along with pretreated atropine (2.5 mg/kg) in male wistar rats after 15 minutes of injection in the cerebellum; Below limit of detection; type: organism-based; in short: as §1
[26] = species on record: Rattus norvegicus; assay: The Biodistribution of the antagonistic compound in male wistar rats, after 15 minutes of injection in the pancreas expressed as (body weight-corrected) uptake value; type: organism-based
[27] = species on record: Rattus norvegicus; assay: The Biodistribution of the antagonistic compound in male wistar rats, after 15 minutes of injection in the heart; type: organism-based
[28] = species on record: Rattus norvegicus; assay: The Biodistribution of the antagonistic compound in male wistar rats, after 15 minutes of injection in the liver expressed as (body weight-corrected) uptake value; type: organism-based
[29] = species on record: Rattus norvegicus; assay: The Biodistribution of the antagonistic compound in male wistar rats, after 15 minutes of injection in the submandibular gland expressed as (body weight-corrected) uptake value; type: organism-based
[30] = species on record: Rattus norvegicus; assay: Biodistribution of compound in male wistar rats, after 15 minutes of injection in the bladder expressed as (body weight-corrected) uptake value; type: ADME, organism-based, Urinary bladder/Urine
[31] = tested on: Rattus norvegicus; assay: The Biodistribution of the antagonistic compound along with pretreated atropine (2.5 mg/kg) in male wistar rats after 15 minutes of injection in the testes expressed as (body weight-corrected) uptake value; type: organism-based, Testis; in short: as §1
[32] = tested on: Rattus norvegicus; assay: The Biodistribution of the antagonistic compound along with pretreated atropine (2.5 mg/kg) in male wistar rats after 15 minutes of injection in the plasma expressed as (body weight-corrected) uptake value; type: organism-based; in short: as §1
[33] = species on record: Rattus norvegicus; assay: The Biodistribution of the antagonistic compound in male wistar rats, after 15 minutes of injection in the cortex expressed as (body weight-corrected) uptake value; Below limit of detection; type: organism-based
[34] = species on record: Rattus norvegicus; assay: The Biodistribution of the antagonistic compound in male wistar rats, after 15 minutes of injection in the plasma expressed as (body weight-corrected) uptake value; type: organism-based
[35] = tested on: Rattus norvegicus; assay: The Biodistribution of the antagonistic compound along with pretreated atropine (2.5 mg/kg) in male wistar rats after 15 minutes of injection in the kidney expressed as (body weight-corrected) uptake value; type: organism-based; in short: as §1
[36] = species on record: Rattus norvegicus; assay: The Biodistribution of the antagonistic compound in male wistar rats, after 15 minutes of injection in the kidney expressed as (body weight-corrected) uptake value; type: organism-based

Question: C[N+]1(C)CCC(OC(=O)C(O)(c2ccccc2)C2CCCCC2)CC1.[I-] (racemic) was tested. Which Uptake value [1] did it give?
Answer: 1.62

Question: What about the Uptake value [2] of the same compound?
Answer: 3.39

Question: What about the Uptake value [3] of the same compound?
Answer: 1.1

Question: And the Uptake value [4]?
Answer: Not Active

Question: What about the Uptake value [5] of the same compound?
Answer: 0.54

Question: And the Uptake value [6]?
Answer: 0.34

Question: What about the Uptake value [7] of the same compound?
Answer: 0.16

Question: And the Uptake value [8]?
Answer: 0.14

Question: And the Uptake value [9]?
Answer: 0.2

Question: And the Uptake value [10]?
Answer: 0.23

Question: What about the Uptake value [11] of the same compound?
Answer: 0.08

Question: And the Uptake value [12]?
Answer: 0.45

Question: What about the Uptake value [13] of the same compound?
Answer: 0.07

Question: What about the Uptake value [14] of the same compound?
Answer: 0.24

Question: What about the Uptake value [15] of the same compound?
Answer: 0.18

Question: And the Uptake value [16]?
Answer: 8.1

Question: What about the Uptake value [17] of the same compound?
Answer: 0.97

Question: And the Uptake value [18]?
Answer: 9.72

Question: And the Uptake value [19]?
Answer: Not Active

Question: And the Uptake value [20]?
Answer: 0.67

Question: What about the Uptake value [21] of the same compound?
Answer: Not Active

Question: What about the Uptake value [22] of the same compound?
Answer: Not Active

Question: And the Uptake value [23]?
Answer: 0.5

Question: And the Uptake value [24]?
Answer: 0.07

Question: What about the Uptake value [25] of the same compound?
Answer: Not Active

Question: What about the Uptake value [26] of the same compound?
Answer: 1.97

Question: What about the Uptake value [27] of the same compound?
Answer: 8.45

Question: And the Uptake value [28]?
Answer: 6.27

Question: And the Uptake value [29]?
Answer: 1.68

Question: And the Uptake value [30]?
Answer: 4.71

Question: What about the Uptake value [31] of the same compound?
Answer: 0.11

Question: What about the Uptake value [32] of the same compound?
Answer: 0.13

Question: And the Uptake value [33]?
Answer: Not Active

Question: What about the Uptake value [34] of the same compound?
Answer: 0.14

Question: What about the Uptake value [35] of the same compound?
Answer: 1.49

Question: And the Uptake value [36]?
Answer: 2.48
